Published values gathered from unrelated publications.
Read-out: cell growth or viability

SMILES | cell line | assay | conditions | endpoint | result
COc1cc2c3c(n(CCCNCCO)c(=O)c2cc1OC)-c1nc2c(cc1C3=O)OCO2 | SF-539 | SRB | 48 h | GI50 | 1000 nM
C=CC(=O)NC1CCN(c2ncc3ncnc(Nc4ccc(Oc5ccc6c(c5)ncn6C)c(C)c4)c3n2)CC1 | NCI-H322 |  |  | EC50 | 471 nM
CC(C)c1ccccc1[C@@H]1CCCN1C1CC2(CCN(c3ccc(C(=O)NS(=O)(=O)c4ccc(NC[C@H]5CC[C@](C)(O)CC5)c([N+](=O)[O-])c4)c(Oc4cnc5[nH]ccc5c4)c3)CC2)C1 | Rec1 | ATP luminescence | 48 h | IC50 | 183 nM
CC(=O)Nc1ccc(Oc2ccc(C(=O)C(Cl)Cl)cc2[N+](=O)[O-])cc1 | NCI-H1975 | MTT | 2.5 µM | inhibition | 88.3%
C=C(F)C(=O)N1CCN(c2nc(OC[C@@H]3CCCN3C)nc3c2CCN(c2cccc4cccc(Cl)c24)C3)C[C@@H]1CC#N | SW1463 | ATP luminescence | 3D culture | IC50 | 4.22 nM
CN(C)C/C=C/C(=O)Nc1cc2c(Nc3ccc(F)c(Cl)c3)ncnc2cc1O[C@H]1CCOC1 | NCI-H1975 | MTT | 72 h | IC50 | 30500 nM
O=C(c1ccc(Oc2ccc(OCc3ccccc3)cc2)c([N+](=O)[O-])c1)C(Cl)Cl | NCI-H1975 | MTT | 2.5 µM | inhibition | 95.2%
Cc1ccc2c(-c3cc4c(CN5CCN(Cc6ccccn6)CC5)cnc(C)c4o3)cc(=O)oc2c1 | NCI-H1975 | MTT | 72 h | IC50 | 32100 nM
CC(C)Oc1ccc(S(=O)(=O)c2ccc(Oc3cc(OCC(N)=O)c(C(=O)C(Cl)Cl)cc3[N+](=O)[O-])cc2)cc1 | HEK293 | MTT | 72 h | IC50 | 1220 nM
O=C(NO)c1ccc(CNc2nc3cccc(-c4ccc5c(c4)OCO5)n3n2)cc1 | SF-539 | SRB |  | GI50 | 600 nM
C#Cc1cccc(Nc2ncnc3cc(OCCOC)c(OCCOC)cc23)c1 | NCI-H1975 | MTT | 72 h | IC50 | 55000 nM
O=C1CC[C@@H](COc2ccc(C(=O)C(Cl)Cl)cc2[N+](=O)[O-])N1 | NCI-H1975 | MTT | 2.5 µM | inhibition | 96.7%
Cc1ncc(CN2CCN(Cc3ccccn3)CC2)c2cc(C(=O)c3ccc4c(c3)OCCO4)oc12 | NCI-H1975 | MTT | 72 h | IC50 | 38800 nM
Cc1sc2c(c1C)C(c1ccc(Cl)cc1)=N[C@@H](CC(=O)NCCCCCCCCNC(=O)COc1cccc3c1C(=O)N(C1CCC(=O)NC1=O)C3=O)c1nnc(C)n1-2 (stereo partly shown) | SET-2 | ATP luminescence |  | IC50 | 35 nM
O=C(c1ccccc1)c1ccc(Oc2ccc(C(=O)C(Cl)Cl)cc2[N+](=O)[O-])cc1 | NCI-H1975 | MTT | 2.5 µM | inhibition | 97.8%
C=CC(=O)N1CCN(c2nc(=O)n(-c3c(C)ccnc3C(C)C)c3nc(-c4c(O)cccc4F)c(F)cc23)[C@@H](C)C1 | SW1463 | ATP luminescence |  | IC50 | 132 nM
